Measured values taken from ChEMBL document CHEMBL4028805, “Phenylthiazole Antibacterial Agents Targeting Cell Wall Synthesis Exhibit Potent Activity in Vitro and in Vivo against Vancomycin-Resistant Enterococci” (J Med Chem, 2017).
≈ marks a conversion by molar mass, not a printed value. Calls of active or inactive are those of the source. The rule behind the calls is not given here.

Assays:
[1] = Induction of proton motive force collapse in Escherichia coli inverted membrane vesicle in presence of succinate/O2-driven PMF generation system by ACMA-based fluorescence assay; format: functional, cell membranes
In short: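 E. coli inverted membrane vesicles (0.1 mg/mL membrane protein) with 2 μM ACMA and 0.5 mM ATP or succinate, in 10 mM HEPES-KOH, 5 mM MgSO4, 100 mM KCl, pH 7.5. Proton gradient followed by ACMA fluorescence (ex 410/em 480 nm). EC50 taken from dose-response curves. CCCP used as reference uncoupler.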

[2] = test system: HRT-18 cell line; assay: Cytotoxicity against human HRT18 cells assessed as reduction in cell viability at 20 ug/ml after 24 hrs by MTS assay; format: cell-based; settings: hrt-18, 24 h
In short: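 HRT-18 cells maintained in RPMI-1640 with 10% fetal horse serum at 37 °C, 5% CO2. Exposed to 5, 10, 20 or 40 μg/mL for 2 or 24 h, then MTS added and absorbance read at 490 nm. Viability expressed relative to untreated cells, n ≥ 3, one-way ANOVA with Dunnett's test.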

[3] = test system: Enterococcus faecalis; assay: Synergistic antimicrobial activity against Enterococcus faecalis ATCC 51299 after 20 hrs in presence of linezolid by checkerboard assay; format: functional
In short: (§1)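 Checkerboard in TSB with a starting inoculum of 1×10^5 CFU/mL. Compound and antibiotic diluted from 2× or 4× MIC along perpendicular axes. Incubated 20 h at 37 °C. ΣFIC calculated: ≤0.5 synergy, >0.5 to <2 additive, 2–4 indifference, >4 antagonism.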

[4] = test system: Caenorhabditis elegans; assay: Toxicity in Caenorhabditis elegans AU37 assessed as worm survival at 20 ug/ml after 24 hrs by microscopic analysis; settings: caenorhabditis elegans, 24 h
In short: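 Adult C. elegans AU37, 15–20 per well, exposed in triplicate to 10 or 20 μg/mL, with sterile water as negative control. Viability checked by microscopy. Result reported as percent viable worms after 24 h exposure.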

[5] = test system: Pseudomonas aeruginosa; assay: Antibacterial activity against Pseudomonas aeruginosa ATCC 15442 after 18 to 22 hrs in presence of 1/4 times MIC colistin by broth microdilution method; format: functional
In short: (§2)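 Broth microdilution per CLSI guidelines. Gram-negatives grown in TSB. Each strain tested alone and again with colistin at ¼ × MIC to permeabilize the outer membrane. Plates incubated at 37 °C for 18–22 h. MIC read as the lowest concentration showing no visible growth.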

[6] = test system: Enterococcus faecalis; assay: Inhibition of UPPP-mediated peptidoglycan biosynthesis in Enterococcus faecalis NR-31975 assessed as accumulation of UDP-N-acetylmuramyl-pentapeptide at 10 times MIC after 30 mins by HPLC-MS analysis
In short: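 Pellets boiled 30 min. UDP-N-acetylmuramyl-pentapeptide measured by HPLC-TOF MS on a phenyl column, 5–20% acetonitrile/0.1% formic acid gradient, positive ESI.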

[7] = target: T1, Farnesyl pyrophosphate synthase (Homo sapiens, UniProt P14324); assay: Inhibition of human FPPS
T1 sequence (P14324 whole entry): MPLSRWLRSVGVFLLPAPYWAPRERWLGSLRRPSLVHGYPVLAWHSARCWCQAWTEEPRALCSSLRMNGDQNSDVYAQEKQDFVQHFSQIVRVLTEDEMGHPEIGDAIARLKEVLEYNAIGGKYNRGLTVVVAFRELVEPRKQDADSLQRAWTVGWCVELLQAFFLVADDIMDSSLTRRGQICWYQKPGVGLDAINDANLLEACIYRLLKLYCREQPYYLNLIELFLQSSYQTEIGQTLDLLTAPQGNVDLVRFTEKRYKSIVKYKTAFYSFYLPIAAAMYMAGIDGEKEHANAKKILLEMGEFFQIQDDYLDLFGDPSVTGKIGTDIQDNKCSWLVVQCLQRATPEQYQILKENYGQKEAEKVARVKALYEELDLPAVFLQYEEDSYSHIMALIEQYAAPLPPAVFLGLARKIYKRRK

[8] = test system: Enterococcus faecalis; assay: Synergistic antimicrobial activity against Enterococcus faecalis ATCC 51299 after 20 hrs in presence of ampicillin by checkerboard assay; format: functional; in short: as §1
[9] = test system: Enterococcus faecalis; assay: Synergistic antimicrobial activity against Enterococcus faecalis ATCC 49532 after 20 hrs in presence of ciprofloxacin by checkerboard assay; format: functional; in short: as §1
[10] = test system: Enterobacter cloacae; assay: Antibacterial activity against Enterobacter cloacae BAA-1154 after 18 to 22 hrs in absence of colistin by broth microdilution method; format: functional
[11] = test system: Escherichia coli; assay: Antibacterial activity against Escherichia coli 1411 after 18 to 22 hrs in absence of colistin by broth microdilution method; format: functional; in short: as §2
[12] = test system: Enterococcus faecalis; assay: Synergistic antimicrobial activity against Enterococcus faecalis ATCC 51299 after 20 hrs in presence of doxycycline by checkerboard assay; format: functional; in short: as §1

CCCCc1ccc(-c2nc(C)c(/C(C)=N/NC(=N)N)s2)cc1
EC50 [1]: 25 µM | Activity [2]: Non-Toxic | fractional inhibitory concentration index (FICI) [3]: 2 | Activity [4]: Non-Toxic | MIC [5]: 1 µg/mL | inhibition [6]: Active | inhibition (INH) [7]: Not Active | fractional inhibitory concentration index (FICI) [8]: 3 | fractional inhibitory concentration index (FICI) [9]: 0.63 - 1 | MIC [10]: 64 µg/mL (≈ 194 µM) | MIC [11]: 64 µg/mL (≈ 194 µM) | fractional inhibitory concentration index (FICI) [12]: 2
